Rows were chosen to be rich in hits. Some 1.3% of all compounds tested hit in one or more screens of this group.
HKDC1 inh: HKDC1 (human) hexokinase inhibition; inhibition, % at 20 µM; 340,000 compounds, 0.16% hits; recombinant HKDC1, G6PDH/diaphorase resazurin coupled fluorescence; Q2TB90; AID 493160;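 active means inhibition above about 35% when tested at 20 µM, limit read from the data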;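 further: plate controls were DMSO wells with enzyme for no effect and DMSO wells lacking enzyme for full effect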
Target sequence (Q2TB90 whole entry, looked up): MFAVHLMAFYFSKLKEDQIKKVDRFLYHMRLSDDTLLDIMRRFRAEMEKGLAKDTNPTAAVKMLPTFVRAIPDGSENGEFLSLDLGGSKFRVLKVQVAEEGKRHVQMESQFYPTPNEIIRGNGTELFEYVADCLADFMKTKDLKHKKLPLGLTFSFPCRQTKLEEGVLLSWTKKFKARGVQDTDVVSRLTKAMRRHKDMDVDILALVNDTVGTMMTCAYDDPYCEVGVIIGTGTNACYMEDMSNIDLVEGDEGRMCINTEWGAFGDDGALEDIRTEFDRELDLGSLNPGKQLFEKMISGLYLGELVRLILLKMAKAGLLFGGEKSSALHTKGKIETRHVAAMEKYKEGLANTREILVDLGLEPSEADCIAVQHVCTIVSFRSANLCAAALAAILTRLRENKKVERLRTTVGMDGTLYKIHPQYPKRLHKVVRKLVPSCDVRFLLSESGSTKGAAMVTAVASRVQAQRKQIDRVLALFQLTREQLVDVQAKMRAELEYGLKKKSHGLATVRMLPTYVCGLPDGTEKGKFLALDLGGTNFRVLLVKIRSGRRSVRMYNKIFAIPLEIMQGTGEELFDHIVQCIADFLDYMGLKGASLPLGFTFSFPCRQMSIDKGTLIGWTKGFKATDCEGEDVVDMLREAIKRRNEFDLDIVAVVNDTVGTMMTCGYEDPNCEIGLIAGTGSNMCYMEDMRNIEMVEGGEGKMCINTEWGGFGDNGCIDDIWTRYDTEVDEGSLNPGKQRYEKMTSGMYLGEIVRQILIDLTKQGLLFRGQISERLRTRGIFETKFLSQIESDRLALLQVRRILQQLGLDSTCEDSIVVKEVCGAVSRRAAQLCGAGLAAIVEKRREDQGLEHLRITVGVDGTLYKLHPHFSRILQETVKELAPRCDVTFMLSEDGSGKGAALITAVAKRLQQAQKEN
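Test system: recombinant HKDC1 (HK5) hexokinase enzyme, produced in-house; Amount: enzyme 5 µg/mL final; Buffer or medium: Tris pH 8.0 buffer with MgCl2, Tween-20, BSA, BME; Reagent: glucose and ATP substrates; Doses: 20 µM test compound, 1% DMSO; Incubation: 90 min reaction incubation at room temperature, dark; Detection: resorufin fluorescence at 613 nm.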
Diaphorase act: activates diaphorase or chemically reduces, flagging diaphorase assay artifacts | activation factor at 20 µM | Diaphorase/resazurin coupled assay, resorufin fluorescence, 16 min; active compounds read high; 1 = vehicle wells, 0 = NADH-free wells | 190,000 compounds, 0.005% hits | AID 1229;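 active means diaphorase activity raised at least twofold by the compound at 20 µM; inactive means activation factor below 2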
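Assay system: Purified diaphorase enzyme from Clostridium kluyveri | Amount: Enzyme 0.07 U/mL final | Dosing: Compound 20 µM once, DMSO 1% | Timing: 16 min reaction at room temperature | Detection: Fluorescence, excitation 544 nm and emission 590 nm | Evaluation: Higher resorufin formation from activation or reduction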
PfGluPho inh: PfG6PD (Plasmodium falciparum) enzyme inhibition | PfGluPho enzyme, NADPH resazurin-diaphorase fluorescence | inhibition, % at 20 µM | 350,000 compounds, 0.78% hits | AID 504690;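 active means inhibition reaching at least a set limit at 20 µM in the primary screen, cut at about 59% in these data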;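 further: 0% = DMSO wells with substrate and 100% = DMSO wells lacking glucose-6-phosphate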
Diaphorase inh: inhibits diaphorase or chemically oxidizes, flagging diaphorase assay artifacts. diaphorase resazurin-to-resorufin fluorescence, NADH, 16 min; bacterial (C. kluyveri) enzyme, not human. inhibition, % at 20 µM. 190,000 compounds, 0.69% hits. AID 1217;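 active means primary screen inhibition at 20 µM above a set limit, cut at about 50% in these data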;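 further: plate controls were DMSO with full reaction for no effect and wells lacking NADH for full effect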
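Assay system: diaphorase enzyme from Clostridium kluyveri. Quantity: enzyme working solution with 0.14 U/mL diaphorase. Schedule: reaction incubation of 16 min at room temperature. Technique: resorufin fluorescence, excitation 544 nm, emission 590 nm. Controls: No-NADH positive control and DMSO neutral control.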
G6PDH counter: L. mesenteroides G6PDH inhibition counter-screen | Purified L. mesenteroides G6PDH, diaphorase/resazurin coupled fluorescence, 45 min | inhibition, % at 5 µM | 200,000 compounds, 0.12% hits | AID 1020; in the data active means inhibition above about 50%
PfG6PD confirm: confirmation of Plasmodium falciparum G6PD inhibitors. shares compounds with PfGluPho inh. recombinant PfGluPho, NADPH-diaphorase-resazurin fluorescence. inhibition, % at 20 µM. 2,400 compounds, 34% hits. AID 504753;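 active means inhibition of at least 50% at 20 µM in any single replicate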;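 further: 0% = DMSO with substrate and 100% = DMSO lacking glucose-6-phosphate substrate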
Diaph ctr 10uM: counter-screen for P. falciparum G6PD inhibitors: diaphorase inhibitors, oxidizers. shares compounds with PfGluPho inh. diaphorase-coupled resazurin reduction, fluorescence, NADPH 10 uM. inhibition, % at 20 µM. 820 compounds, 39% hits. AID 504862;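 active means average inhibition reaching 50% or more with the compound at 20 µM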;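 further: resorufin red fluorescence formed as diaphorase reduces resazurin using NADPH; 0% = DMSO with enzyme and 100% = DMSO without enzyme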
Diaph ctr 30uM: counter-screen for P. falciparum G6PD inhibitors: diaphorase inhibitors, oxidizers | shares compounds with PfGluPho inh | Diaphorase/resazurin coupled assay, resorufin fluorescence, 30 uM NADPH | inhibition, % at 20 µM | 820 compounds, 29% hits;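 active means inhibition averaging 50% or more, tested at 20 µM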;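 further: 0% = DMSO with enzyme and 100% = DMSO wells lacking diaphorase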
Numbers without * were called inactive.

How did Cc1ccc(C(=O)Nc2ncc([N+](=O)[O-])s2)cc1 do in these assays?
HKDC1 inh: 9.9; PfGluPho inh: 98.6*; PfG6PD confirm: 85.4*; Diaph ctr 10uM: 76.0*; Diaph ctr 30uM: 62.8*

Results for Oc1ccc(N2CCN(Cc3cc4c(cc3Br)OCCO4)CC2)cc1 ?
HKDC1 inh: 4.7; PfGluPho inh: 74.2*; PfG6PD confirm: 6.4

What do the screens show for `Cc1ccc(NC(=S)Nc2cccc3cnccc23)cc1`?
HKDC1 inh: 8.3; Diaphorase act: 0.5; PfGluPho inh: 56.8; Diaphorase inh: 49.2; G6PDH counter: 32.5

What do the screens show for `COc1ccc(NC(=O)c2ccc(NC(=O)CN3CCN(c4ccc(O)cc4)CC3)cc2)cc1`?
HKDC1 inh: 9.4; PfGluPho inh: 74.5*; PfG6PD confirm: 35.7

What do the screens show for `CN(CC(=O)Nc1cccc(S(=O)(=O)NC2=NCCC2)c1)Cc1ccccc1Cl`?
HKDC1 inh: -1.3; PfGluPho inh: -2.4

What do the screens show for `Cc1noc(C)c1S(=O)(=O)Nc1ccc(C#N)cc1`?
HKDC1 inh: -6.8; PfGluPho inh: -8.9

Results for CCOC(=O)c1ccc(-n2c(N)c(C(=O)NCC3CCCO3)sc2=S)cc1 (stereo not drawn) ?
HKDC1 inh: -1.8; Diaphorase act: 0.8; PfGluPho inh: 74.1*; Diaphorase inh: 15.2; G6PDH counter: 9.7; PfG6PD confirm: 52.9*; Diaph ctr 10uM: 10.6; Diaph ctr 30uM: 12.1

Results for CCOc1ccc(-n2cc(-c3ccc(OC)c(OC)c3)[nH]c2=S)cc1 ?
HKDC1 inh: 2.7; Diaphorase act: 0.8; PfGluPho inh: 65.6*; Diaphorase inh: 24.4; G6PDH counter: 4.1; PfG6PD confirm: 29.6

How did CCc1nc(NCC2CC2)c2nnn(Cc3ccccc3)c2n1 do in these assays?
PfGluPho inh: -23.7

Results for CC1=CC(C)(C)NC(=S)N1c1cc(C)cc(C)c1 ?
HKDC1 inh: 4.4; Diaphorase act: 1; PfGluPho inh: 62.6*; Diaphorase inh: 4.1; G6PDH counter: 8.6; PfG6PD confirm: 23.0

What do the screens show for `COc1ccc(C(=O)NCCN2CCOCC2)cc1S(=O)(=O)Nc1ccc(C)cc1`?
HKDC1 inh: -7.1; PfGluPho inh: 0.9

What do the screens show for `O=C(NCc1ccccn1)Nc1ccc(Cl)c(Cl)c1`?
HKDC1 inh: -4.6; Diaphorase act: 0.9; PfGluPho inh: 19.4; Diaphorase inh: 14.0; G6PDH counter: 5.9

How did C=CCc1c(C)[nH]c2c(OC)cccc2c1=S do in these assays?
HKDC1 inh: -5.4; Diaphorase act: 0.8; PfGluPho inh: 62.0*; Diaphorase inh: 20.6; G6PDH counter: -0.4; PfG6PD confirm: 36.2

What do the screens show for `O=C(COC(=O)c1c2c(nc3ccccc13)CCCCC2)c1ccc(Cl)s1`?
HKDC1 inh: -8.5; Diaphorase act: 0.8; PfGluPho inh: -7.0; Diaphorase inh: 17.0; G6PDH counter: -44.6

Results for Cc1cc(C)c(C)c(S(=O)(=O)Nc2ccccc2N2CCOCC2)c1C ?
HKDC1 inh: 1.6; PfGluPho inh: 65.0*; PfG6PD confirm: 14.4

How did Cc1ccc(/C=C/C(=O)NC2CCCCCCC2)o1 do in these assays?
HKDC1 inh: 2.6; Diaphorase act: 0.8; PfGluPho inh: 80.7*; Diaphorase inh: 20.5; G6PDH counter: 0.4; PfG6PD confirm: 51.8*; Diaph ctr 10uM: 3.1; Diaph ctr 30uM: -2.5

What do the screens show for `Cc1ccc2nc(-c3ccc4c(c3)NC(=O)CO4)cn2c1`?
HKDC1 inh: -1.8; PfGluPho inh: 104.0*; PfG6PD confirm: 40.6

Results for Oc1ccc(C=NNc2ccccn2)c(O)c1 ?
HKDC1 inh: 13.9; PfGluPho inh: 60.6*; PfG6PD confirm: 45.0

How did Cc1cc(-n2c(C)cc(C(=O)CSc3ccccn3)c2C)no1 do in these assays?
HKDC1 inh: -2.8; PfGluPho inh: 67.4*; PfG6PD confirm: 22.7

What do the screens show for `COc1cc(NCc2ccccc2O)c2ncccc2c1`?
HKDC1 inh: 12.1; PfGluPho inh: 64.6*; PfG6PD confirm: 55.7*; Diaph ctr 10uM: -1.9; Diaph ctr 30uM: -7.3

How did CNC(=O)c1sc(=S)n(-c2ccc(OC)cc2)c1N do in these assays?
HKDC1 inh: -3.7; Diaphorase act: 0.9; PfGluPho inh: -19.2; Diaphorase inh: 14.6; G6PDH counter: 2.9

Results for CCCn1c(N)c(N(CCOC)C(=O)CSc2c(Cl)cccc2Cl)c(=O)[nH]c1=O ?
HKDC1 inh: -4.5; PfGluPho inh: 1.0

How did NC(=S)NN=Cc1nccc2c(N)cccc12 do in these assays?
PfGluPho inh: 100.3*; PfG6PD confirm: 48.7

Results for O=C(NC(=S)NNC(=O)c1cnccn1)c1ccc(Cl)cc1 ?
HKDC1 inh: -27.8; PfGluPho inh: -12.8

Results for Cc1ccc(Cl)cc1N1CCN(S(=O)(=O)c2ccc3c(c2)CC(=O)N3C)CC1 ?
HKDC1 inh: 0.8; PfGluPho inh: -5.4

Results for O=C(Cc1ccc(Cl)cc1)Nc1ccc(N2CCCC2)cc1 ?
HKDC1 inh: -5.3; Diaphorase act: 1; PfGluPho inh: 3.1; Diaphorase inh: 0.7; G6PDH counter: 14.3

How did Oc1ccc(Nc2ccc3ccccc3c2)cc1 do in these assays?
HKDC1 inh: 19.9; PfGluPho inh: 63.1*; PfG6PD confirm: 29.4

What do the screens show for `CCc1ccccc1NC(=O)C1CCN(S(=O)(=O)c2ccc3c(c2)N(C(C)=O)CCO3)CC1`?
HKDC1 inh: -0.1; PfGluPho inh: -15.9

What do the screens show for `O=C1OC(c2ccccc2)(c2ccc3cc(O)ccc3c2)c2ccccc21` (stereo not drawn)?
HKDC1 inh: 14.9; PfGluPho inh: 61.8*; PfG6PD confirm: -9.8

What do the screens show for `N#Cc1ccccc1S(=O)(=O)N1CCNS(=O)(=O)c2ccccc21`?
HKDC1 inh: 4.4; PfGluPho inh: -0.8

How did O=C1CC(N2CCN(c3ccc(O)cc3)CC2)C(=O)N1c1ccc2c(c1)OCO2 (stereo not drawn) do in these assays?
HKDC1 inh: -3.7; Diaphorase act: 0.7; PfGluPho inh: 59.8*; Diaphorase inh: 31.4; G6PDH counter: 16.1; PfG6PD confirm: 28.7
